Experimental findings from ChEMBL document CHEMBL1828498, “Identification and characterization of a novel integrin-linked kinase inhibitor” (J Med Chem, 2011) are described below.

In experiment [1] the test system is 3-phosphoinositide dependent protein kinase-2, PDK2. Nature of the experiment: Inhibition of PDK2 in human PC3 cells assessed as Akt Ser-473 dephosphorylation by Western blot analysis. It is filed as functional, cell-based. Conditions: PC-3. Put shortly:
(§1)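 Cells exposed 24 h in 5% FBS medium, final DMSO 0.1%; lysed in 1% SDS/10 mM EDTA/50 mM Tris pH 8.1, equal protein on SDS-PAGE, nitrocellulose, primary antibody 1:1000 at 4°C for 2 h, HRP secondary 1:5000, ECL detection; blots representative of three independent experiments.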
On the technique in general: Immunoblotting shows a protein as a band on a membrane.

The target in experiment [2] is T1, 3-phosphoinositide-dependent protein kinase 1 (Homo sapiens) (UniProt O15530).
T1 sequence (whole entry): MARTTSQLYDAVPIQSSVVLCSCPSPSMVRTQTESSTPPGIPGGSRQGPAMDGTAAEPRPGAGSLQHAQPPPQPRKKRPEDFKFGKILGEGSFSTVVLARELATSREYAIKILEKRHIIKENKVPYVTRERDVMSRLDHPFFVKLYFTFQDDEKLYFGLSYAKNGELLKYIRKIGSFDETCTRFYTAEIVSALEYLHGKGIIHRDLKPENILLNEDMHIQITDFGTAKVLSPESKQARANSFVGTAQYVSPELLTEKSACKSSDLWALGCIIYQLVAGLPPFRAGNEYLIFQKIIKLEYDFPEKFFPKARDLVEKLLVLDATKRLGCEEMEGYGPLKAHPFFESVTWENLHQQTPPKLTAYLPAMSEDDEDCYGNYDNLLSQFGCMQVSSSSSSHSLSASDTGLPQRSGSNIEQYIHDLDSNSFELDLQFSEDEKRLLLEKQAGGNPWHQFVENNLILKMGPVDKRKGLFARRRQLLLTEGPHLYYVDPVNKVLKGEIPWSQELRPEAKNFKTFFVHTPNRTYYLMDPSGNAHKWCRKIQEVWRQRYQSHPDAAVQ
Nature of the experiment: Inhibition of PDK2 in human PC3 cells assessed as Akt Thr-308 dephosphorylation by Western blot analysis. The class given is functional, cell-based. Conditions: PC-3. The essentials: as §1

Calls of active or inactive are those of the source. The rule behind the calls is not given here.

`NC(=O)c1cccc(C(=O)N2CCN(c3ccc(-n4nc(C(F)(F)F)cc4-c4ccc5c(ccc6ccccc65)c4)cc3)CC2)c1`: the inhibition entry in experiment [1] and in experiment [2] was “inactive” throughout.
For `NS(=O)(=O)Nc1ccc(-n2nc(C(F)(F)F)cc2-c2ccc3c(ccc4ccccc43)c2)cc1`, the inhibition entry in experiment [1] and in experiment [2] was “inactive” in each case.
Regarding `NC(=O)CNc1ccc(-n2nc(C(F)(F)F)cc2-c2ccc3c(ccc4ccccc43)c2)cc1`, the inhibition entry in experiment [1] and in experiment [2] was “inactive” throughout.
As to `CNC(=O)CCc1cc(-c2ccc3c(ccc4ccccc43)c2)n(-c2ccc(N3CCNCC3)cc2)n1`, the inhibition result in experiment [1] and in experiment [2] was “inactive” in each case.
`CCNC(=O)CCc1cc(-c2ccc(-c3ccc(C(F)(F)F)cc3)cc2)n(-c2ccc(N3CCNCC3)cc2)n1`: in experiment [1], the inhibition result is “Active”. Also, the inhibition result in experiment [2] was “inactive”.
In the case of `Nc1ccc(C(=O)N2CCN(c3ccc(-n4nc(C(F)(F)F)cc4-c4ccc5c(ccc6ccccc65)c4)cc3)CC2)cc1`, the inhibition result in experiment [1] and in experiment [2] was “inactive” in each case.
Turning to `O=[N+]([O-])c1ccc(S(=O)(=O)N2CCN(c3ccc(-n4nc(C(F)(F)F)cc4-c4ccc5c(ccc6ccccc65)c4)cc3)CC2)cc1`, the inhibition result in experiment [1] and in experiment [2] was “inactive” each time.
For the molecule `CCNC(=O)c1cc(-c2ccc(-c3ccc(C(F)(F)F)cc3)cc2)n(-c2ccc(NC(=O)CCN)cc2)n1`, the inhibition entry in experiment [1] and in experiment [2] was “inactive” each time.
Turning to `FC(F)(F)c1ccc(-c2ccc(-c3cc(C(F)(F)F)nn3-c3ccc(N4CCNCC4)cc3)cc2)cc1`, the inhibition entry in experiment [1] and in experiment [2] was “inactive” in each case.
On to `O=C(c1cccc([N+](=O)[O-])c1)N1CCN(c2ccc(-n3nc(C(F)(F)F)cc3-c3ccc4c(ccc5ccccc54)c3)cc2)CC1`, for which the inhibition entry in experiment [1] and in experiment [2] was “inactive” throughout.
Take `CCNC(=O)c1cc(-c2ccc3ccc4ccccc4c3c2)n(-c2ccc(NC(=O)CN)cc2)n1`: the inhibition entry in experiment [1] and in experiment [2] was “inactive” each time.
As for `CNC(=O)c1cc(-c2ccc(-c3ccc(C(F)(F)F)cc3)cc2)n(-c2ccc(N3CCNCC3)cc2)n1`, the inhibition entry in experiment [1] and in experiment [2] was “inactive” in each case.
Consider `NCCCC[C@@H](N)C(=O)Nc1ccc(-n2nc(C(F)(F)F)cc2-c2ccc3c(ccc4ccccc43)c2)cc1`, for which the inhibition entry in experiment [1] and in experiment [2] was “inactive” each time.
As for `CC(=O)c1ccc(S(=O)(=O)N2CCN(c3ccc(-n4nc(C(F)(F)F)cc4-c4ccc5c(ccc6ccccc65)c4)cc3)CC2)cc1`, the inhibition result in experiment [1] and in experiment [2] was “inactive” in each case.
Consider `CNC(=O)CCc1cc(-c2ccc(-c3ccc(C(F)(F)F)cc3)cc2)n(-c2ccc(NC(=O)CCN)cc2)n1`, for which the inhibition result in experiment [1] and in experiment [2] was “inactive” each time.
Regarding `CNC(=O)c1cc(-c2ccc3ccc4ccccc4c3c2)n(-c2ccc(NC(=O)CN)cc2)n1`, the inhibition entry in experiment [1] and in experiment [2] was “inactive” throughout.
With `CCC(C)C(N)C(=O)Nc1ccc(-n2nc(C(F)(F)F)cc2-c2ccc(-c3ccc(C(F)(F)F)cc3)cc2)cc1` (stereo not given), the inhibition entry in experiment [1] and in experiment [2] was “inactive” in each case.
With `CCNC(=O)c1cc(-c2ccc3ccc4ccccc4c3c2)n(-c2ccc(NC(=O)CCN)cc2)n1`, the inhibition result in experiment [1] and in experiment [2] was “inactive” each time.
On to `CC(C)CC(N)C(=O)Nc1ccc(-n2nc(C(F)(F)F)cc2-c2ccc(-c3ccc(C(F)(F)F)cc3)cc2)cc1` (stereo not given), for which the inhibition entry in experiment [1] and in experiment [2] was “inactive” in each case.
For `NCC(=O)Nc1ccc(-n2nc(C(F)(F)F)cc2-c2ccc3c(c2)oc2ccccc23)cc1`, the inhibition entry in experiment [1] and in experiment [2] was “inactive” each time.
Take `NC(=O)c1ccc(C(=O)N2CCN(c3ccc(-n4nc(C(F)(F)F)cc4-c4ccc5c(ccc6ccccc65)c4)cc3)CC2)cc1`: the inhibition result in experiment [1] and in experiment [2] was “inactive” each time.
In the case of `COc1ccc(S(=O)(=O)N2CCN(c3ccc(-n4nc(C(F)(F)F)cc4-c4ccc5c(ccc6ccccc65)c4)cc3)CC2)cc1`, the inhibition result in experiment [1] and in experiment [2] was “inactive” in each case.
Turning to `CNC(=O)c1cc(-c2ccc3c(ccc4ccccc43)c2)n(-c2ccc(NC(=O)CCN)cc2)n1`, the inhibition entry in experiment [1] and in experiment [2] was “inactive” in each case.
Take `NC(Cc1ccccc1)C(=O)Nc1ccc(-n2nc(C(F)(F)F)cc2-c2ccc(-c3ccc(C(F)(F)F)cc3)cc2)cc1` (stereo not given): the inhibition entry in experiment [1] and in experiment [2] was “inactive” in each case.
Regarding `CNC(=O)CCc1cc(-c2ccc(-c3ccc(C(F)(F)F)cc3)cc2)n(-c2ccc(N3CCOCC3)cc2)n1`, the inhibition result in experiment [1] and in experiment [2] was “inactive” throughout.
Turning to `NCCC(=O)Nc1ccc(-n2nc(C(F)(F)F)cc2-c2ccc3ccc4ccccc4c3c2)cc1`, the inhibition entry in experiment [1] and in experiment [2] was “inactive” in each case.
In the case of `N#Cc1cccc(C(=O)N2CCN(c3ccc(-n4nc(C(F)(F)F)cc4-c4ccc5c(ccc6ccccc65)c4)cc3)CC2)c1`, the inhibition result in experiment [1] and in experiment [2] was “inactive” each time.
In the case of `CC(C)NC(=O)CCc1cc(-c2ccc(-c3ccc(C(F)(F)F)cc3)cc2)n(-c2ccc(NC(=O)CCN)cc2)n1`, the inhibition result in experiment [1] and in experiment [2] was “inactive” in each case.
Regarding `O=C1CCC(=O)N1c1ccc(-n2nc(C(F)(F)F)cc2-c2ccc3c(ccc4ccccc43)c2)cc1`, the inhibition entry in experiment [1] and in experiment [2] was “inactive” each time.
`CC(=O)Nc1ccc(S(=O)(=O)N2CCN(c3ccc(-n4nc(C(F)(F)F)cc4-c4ccc5c(ccc6ccccc65)c4)cc3)CC2)cc1`: the inhibition result in experiment [1] and in experiment [2] was “inactive” each time.
For the molecule `NCCC(=O)Nc1ccc(-n2nc(C(F)(F)F)cc2-c2ccc3c(c2)oc2ccccc23)cc1`, the inhibition entry in experiment [1] and in experiment [2] was “inactive” each time.
`NCCCC[C@H](N)C(=O)Nc1ccc(-n2nc(C(F)(F)F)cc2-c2ccc3c(ccc4ccccc43)c2)cc1`: the inhibition entry in experiment [1] and in experiment [2] was “inactive” throughout.
With `CNC(=O)c1cc(-c2ccc(-c3ccc(C(F)(F)F)cc3)cc2)n(-c2ccc(NC(=O)CCN)cc2)n1`, the inhibition entry in experiment [1] and in experiment [2] was “inactive” each time.
For the molecule `O=C(c1ccncc1)N1CCN(c2ccc(-n3nc(C(F)(F)F)cc3-c3ccc4c(ccc5ccccc54)c3)cc2)CC1`, the inhibition result in experiment [1] and in experiment [2] was “inactive” in each case.
For the molecule `NCCC(=O)Nc1ccc(-n2nc(C(F)(F)F)cc2-c2ccc(-c3ccc(C(F)(F)F)cc3)cc2)cc1`, the inhibition entry in experiment [1] and in experiment [2] was “inactive” each time.
For the molecule `O=C(Nc1ccc(-n2nc(C(F)(F)F)cc2-c2ccc3c(ccc4ccccc43)c2)cc1)N1CCOCC1`, the inhibition result in experiment [1] and in experiment [2] was “inactive” throughout.
Take `O=C(c1ccc([N+](=O)[O-])cc1)N1CCN(c2ccc(-n3nc(C(F)(F)F)cc3-c3ccc4c(ccc5ccccc54)c3)cc2)CC1`: the inhibition entry in experiment [1] and in experiment [2] was “inactive” throughout.
In the case of `CNC(=O)c1cc(-c2ccc3c(ccc4ccccc43)c2)n(-c2ccc(NC(=O)CN)cc2)n1`, the inhibition entry in experiment [1] and in experiment [2] was “inactive” in each case.
Turning to `CNC(=O)CCc1cc(-c2ccc(-c3ccc(C#N)cc3)cc2)n(-c2ccc(N3CCNCC3)cc2)n1`, the inhibition entry in experiment [1] and in experiment [2] was “inactive” in each case.
Regarding `CC(C)NC(=O)c1cc(-c2ccc(-c3ccc(C(F)(F)F)cc3)cc2)n(-c2ccc(NC(=O)CCN)cc2)n1`, the inhibition result in experiment [1] and in experiment [2] was “inactive” throughout.
On to `N#Cc1ccc(C(=O)N2CCN(c3ccc(-n4nc(C(F)(F)F)cc4-c4ccc5c(ccc6ccccc65)c4)cc3)CC2)cc1`, for which the inhibition entry in experiment [1] and in experiment [2] was “inactive” in each case.
For the molecule `O=C(c1ccc(OC(F)(F)F)cc1)N1CCN(c2ccc(-n3nc(C(F)(F)F)cc3-c3ccc4c(ccc5ccccc54)c3)cc2)CC1`, the inhibition result in experiment [1] and in experiment [2] was “inactive” in each case.
Regarding `NC(=O)CCNc1ccc(-n2nc(C(F)(F)F)cc2-c2ccc3c(ccc4ccccc43)c2)cc1`, the inhibition entry in experiment [1] and in experiment [2] was “inactive” throughout.
As to `NCCC(=O)Nc1ccc(-n2nc(C(F)(F)F)cc2-c2ccc3c(ccc4ccccc43)c2)cc1`, the inhibition result in experiment [1] and in experiment [2] was “inactive” each time.
Regarding `CCNC(=O)CCc1cc(-c2ccc(-c3ccc(C(F)(F)F)cc3)cc2)n(-c2ccc(NC(=O)CCN)cc2)n1`, the inhibition entry in experiment [1] and in experiment [2] was “inactive” throughout.
